In brackets after ≈: the same amount, converted by molar mass.
Legend:
[1] = tested on: Candida tropicalis; assay: In vitro Minimum inhibitory concentration was determined by microbroth dilution assay on Candida tropicalis; assay type: functional
Outline: (§1)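 Microbroth dilution, 4×10^3 cells/mL (C. albicans B311; C. tropicalis and T. glabrata clinical isolates, pre-grown 18 h at 35 °C and washed) in YNB with asparagine and glucose, pH 5.5; 0.10–100 μg/mL drug, 1% DMSO final; 24 h at 35 °C, quadruplicate wells. MIC read visually as first concentration with marked growth reduction; geometric mean reported.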

[2] = tested on: Nakaseomyces glabratus; assay: In vitro Minimum inhibitory concentration was determined by microbroth dilution assay on Torulopsis glabrata; assay type: functional; outline: as §1
[3] = tested on: Candida albicans; assay: In vitro Minimum inhibitory concentration was determined by microbroth dilution assay on Candida albicans; assay type: functional; outline: as §1
[4] = tested on: Candida tropicalis; assay: In vitro Minimum lethal concentration was determined by microbroth dilution assay on Candida tropicalis; assay type: functional
Outline: (§2)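 C. albicans strain B311; C. tropicalis and T. glabrata were clinical isolates. Yeasts were pregrown 18 h at 35 °C, 125 rpm, in the test medium, saline-washed three times and counted by hemocytometer. Assay medium was YNB with 0.15% asparagine and 2% glucose, pH 5.5. Final drug 0.10 to 100 μg/mL, 1% DMSO, 4×10^3 cells/mL, quadruplicate wells, 35 °C for 24 h. MLC = first concentration whose subculture (Sabouraud agar, 48 h, 35 °C) gave ≤50 CFU/mL; geometric mean reported.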

[5] = tested on: Candida albicans; assay: In vitro Minimum lethal concentration was determined by microbroth dilution assay on Candida albicans; assay type: functional; outline: as §2
[6] = tested on: Nakaseomyces glabratus; assay: In vitro Minimum lethal concentration was determined by microbroth dilution assay on Torulopsis glabrata; assay type: functional; outline: as §2
[7] = tested on: Candida albicans; assay: Inhibition type against delta 24-sterol Methyl transferase
Outline: (§3)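 Microsomes from C. albicans ATCC 28367, 0.20 mg microsomal protein per assay; desmosterol as sterol substrate, SAM 25 μM; standard assay pH 7.5. Reversible inhibition patterns and constants fitted by Cleland COMP/NONCOMP, or otherwise by a parabolic competitive inhibition equation, which gives the alpha cooperativity factor for binding of two inhibitor molecules.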

[8] = tested on: Candida albicans; assay: Compound was tested for the inhibition of delta24-sterol Methyl transferase; outline: as §3
[9] = tested on: Candida albicans
[10] = tested on: Candida albicans; assay: Alpha factor which describes the cooperativity of binding of 2 identical inhibitor molecules.; outline: as §3
[11] = tested on: Candida albicans; assay: Compound was tested for the inhibition of Delta 24-sterol-C-methyl-transferase; outline: as §3

| Kis [8] | SMILES | MIC [1] | MIC [2] | MIC [3] | MLC [4] | MLC [5] | MLC [6] | Inhibition type [7] | Kii [9] | Alpha c [10] | Kis [11] |
| --- | --- | --- | --- | --- | --- | --- | --- | --- | --- | --- | --- |
|  | C[C@@H]1[C@H](O)[C@@H](C)/C=C/C=C/C=C/C=C/C=C/C=C/C=C/[C@H](O[C@@H]2O[C@H](C)[C@@H](O)[C@H](N)[C@@H]2O)C[C@@H]2O[C@](O)(C[C@@H](O)C[C@@H](O)[C@H](O)CC[C@@H](O)C[C@@H](O)CC(=O)O[C@H]1C)C[C@H](O)[C@H]2C(=O)O [AMPHOTERICIN B] | 0.2 µg/mL (≈ 0.216 µM) | 0.1 µg/mL (≈ 0.108 µM) | 0.2 µg/mL (≈ 0.216 µM) | 0.4 µg/mL (≈ 0.433 µM) | 0.8 µg/mL (≈ 0.866 µM) | 0.4 µg/mL (≈ 0.433 µM) |  |  |  |  |
|  | CC(C)[S+](C)CC[C@@H](C)C1CCC2C3CC=C4C[C@@H](O)CC[C@]4(C)C3CC[C@@]21C.[I-] (some centres not stated) | 0.2 µg/mL | 1.6 µg/mL | 0.2 µg/mL | 6.3 µg/mL | 50 µg/mL | 50 µg/mL | Parabolic competitive |  | 0.05 | 16 nM |
| 20000 nM | CC(C)[S+]([O-])CC[C@@H](C)C1CCC2C3CC=C4C[C@@H](O)CC[C@]4(C)C3CC[C@@]21C (some centres not stated) |  |  |  |  |  |  | Competitive |  |  |  |
|  | CC(=O)N1CCN(c2ccc(OCC3COC(Cn4ccnc4)(c4ccc(Cl)cc4Cl)O3)cc2)CC1 (configuration not stated) [KETOCONAZOLE] | 1.6 µg/mL (≈ 3.01 µM) | 3.1 µg/mL (≈ 5.83 µM) | 0.1 µg/mL (≈ 0.188 µM) | 6.3 µg/mL (≈ 11.9 µM) | 12.5 µg/mL (≈ 23.5 µM) | 12.5 pug ml-1 |  |  |  |  |
|  | C[C@H](CCC(=N)N)C1CC[C@@]2(C)C3=C(CC[C@]12C)[C@@]1(C)CC[C@H](O)C(C)(C)C1CC3.O=S(=O)(O)C(F)(F)F (some centres not stated) | 0.4 µg/mL | 3.1 µg/mL | 0.2 µg/mL | 12.5 µg/mL | 12.5 µg/mL | 50 µg/mL | Parabolic competitive |  | 0.06 | 11 nM |
|  | CC(C)SCC[C@@H](C)C1CCC2C3CC=C4C[C@@H](O)CC[C@]4(C)C3CC[C@@]21C (some centres not stated) | > 100 µg/mL | > 100 µg/mL | 50 µg/mL (≈ 124 µM) | >100 µg/mL | >100 µg/mL | >100 µg/mL | Competitive |  |  | 1500 nM |
| 72000 nM | CC(C)SCC[C@@H](C)C1CC[C@@]2(C)C3=C(CC[C@]12C)[C@@]1(C)CC[C@H](O)C(C)(C)C1CC3 (some centres not stated) |  |  |  |  |  |  | Competitive |  |  |  |
| 6 nM | C[C@H](CCC(N)=[N+](C)C)C1CC[C@@]2(C)C3=C(CC[C@]12C)[C@@]1(C)CC[C@H](O)C(C)(C)C1CC3 (some centres not stated) |  |  |  |  |  |  | Parabolic competitive |  |  |  |
| 21 nM | CC(C)[S+](C)CC[C@@H](C)C1CC[C@@]2(C)C3=C(CC[C@]12C)[C@@]1(C)CC[C@H](O)C(C)(C)C1CC3 (some centres not stated) |  |  |  |  |  |  | Parabolic competitive |  | 0.02 |  |

| SMILES | Kis [8] | MIC [1] | MIC [2] | MIC [3] | MLC [4] | MLC [5] | MLC [6] | Inhibition type [7] | Kii [9] | Alpha c [10] | Kis [11] |
| --- | --- | --- | --- | --- | --- | --- | --- | --- | --- | --- | --- |
| C[C@H](CCc1ncc[nH]1)C1CC[C@@]2(C)C3=C(CC[C@]12C)[C@@]1(C)CC[C@H](O)C(C)(C)C1CC3 (some centres not stated) | 11 nM | > 100 µg/mL | > 100 µg/mL | 1.6 µg/mL (≈ 3.65 µM) | >100 µg/mL | >100 µg/mL | >100 µg/mL | Noncompetitive | 25 nM |  |  |
| C[C@H](CCc1nccn1C)C1CC[C@@]2(C)C3=C(CC[C@]12C)[C@@]1(C)CC[C@H](O)C(C)(C)C1CC3 (some centres not stated) | 5 nM | 12.5 µg/mL (≈ 27.6 µM) | > 100 µg/mL | 0.4 µg/mL (≈ 0.884 µM) | 100 µg/mL (≈ 221 µM) | >100 µg/mL | >100 µg/mL | Parabolic competitive |  |  |  |
| CC[S+](CC[C@@H](C)C1CCC2C3CC=C4C[C@@H](O)CC[C@]4(C)C3CC[C@@]21C)C(C)C.[I-] (some centres not stated) | 500 nM | 100 µg/mL | > 100 µg/mL | 100 µg/mL | >100 µg/mL | >100 µg/mL | >100 µg/mL | Parabolic competitive |  |  |  |

From ChEMBL document CHEMBL1126006, “Synthesis, specificity, and antifungal activity of inhibitors of the Candida albicans delta 24-sterol methyltransferase” (J Med Chem, 1992)
